Bioassay records as filed in PubChem.
CFTR F508del cor = CFTR F508del correction in bronchial cells; CFBE cells, YFP halide quenching; stimulated with forskolin plus potentiator P3; % fluorescence drop versus neutral controls; activity (quench increase), % at 7.58 µM; hit rate 0.36% among 350,000; AID 720511;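 active = mean added fluorescence quench of at least 8% versus neutral control, with both replicates also reaching 8%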;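 note: cells transiently co-express mutant CFTR-F508del with the halide-sensitive YFP; corrector assay measuring rescue of mutant channel to the surface after 24 h compound exposure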
LMPTP block = LMPTP (human) inhibition. P24666. recombinant LMPTP-A, OMFP fluorogenic substrate, fluorescence intensity. inhibition, % at 20 µM. hit rate 0.22% among 360,000;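 active = compounds that cut the enzyme signal by at least half of the control window in the single-dose screen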;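 note: plate controls were DMSO wells with enzyme plus substrate for no effect and substrate without enzyme for full effect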
Target sequence (P24666 whole entry, looked up): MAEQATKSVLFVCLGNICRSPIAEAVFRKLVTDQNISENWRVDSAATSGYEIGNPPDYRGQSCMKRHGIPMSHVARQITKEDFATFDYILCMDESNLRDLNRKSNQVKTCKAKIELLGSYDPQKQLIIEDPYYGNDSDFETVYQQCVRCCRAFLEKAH
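Assay system: LMPTP-A phosphatase enzyme | Input: 0.625 nM enzyme | Also added: Fluorogenic phosphatase substrate OMFP at 400 µM final | Compound dosing: One test concentration per compound, 20 µM, with 3% DMSO overall | Schedule: 50 min enzyme reaction at room temperature, protected from light | Signal: Fluorescence intensity | Benchmarks: no-enzyme and uninhibited controls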
DNMT1 inh = inhibitors of human DNMT1 | P26358 | DNMT1 molecular beacon, Hinp1I cleavage, fluorescence | inhibition (reported as % activation of signal), % at 10 µM | hit rate 0.83% among 360,000; in the data active = inhibition above about 50%
SUMO1 PPI mod = SUMO1-SIM interaction modulation; P63165; SUMO1 binding to a labelled peptide, TR-FRET, 1 h; inhibition, % at 20 µM; hit rate 0.33% among 360,000; in the data active = inhibition above about 37%
STEP inh = STEP (human) phosphatase inhibition; recombinant STEP, OMFP fluorogenic substrate, fluorescence; AID 588621; inhibition, % at 20 µM; P54829; hit rate 0.25% among 360,000;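 active = inhibition at 20 µM, scaled per plate between control wells, above about 37%, limit read from the data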;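 note: 0% = DMSO with enzyme and substrate and 100% = substrate only without enzyme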
Target sequence (P54829 whole entry, looked up): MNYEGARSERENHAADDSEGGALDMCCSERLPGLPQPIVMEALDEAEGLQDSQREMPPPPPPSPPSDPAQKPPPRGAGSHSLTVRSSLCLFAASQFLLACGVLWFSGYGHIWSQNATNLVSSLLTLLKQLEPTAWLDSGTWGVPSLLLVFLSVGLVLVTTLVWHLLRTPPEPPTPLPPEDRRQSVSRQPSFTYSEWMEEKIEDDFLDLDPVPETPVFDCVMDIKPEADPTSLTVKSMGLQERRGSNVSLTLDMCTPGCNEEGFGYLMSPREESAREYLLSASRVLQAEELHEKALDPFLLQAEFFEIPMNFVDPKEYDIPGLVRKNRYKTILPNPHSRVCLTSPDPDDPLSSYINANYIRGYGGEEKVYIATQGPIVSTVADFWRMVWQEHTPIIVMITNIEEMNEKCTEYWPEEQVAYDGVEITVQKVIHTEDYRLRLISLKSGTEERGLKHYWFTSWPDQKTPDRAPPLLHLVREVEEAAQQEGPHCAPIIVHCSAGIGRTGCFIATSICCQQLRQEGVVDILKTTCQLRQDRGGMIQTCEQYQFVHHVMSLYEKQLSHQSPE
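System: STEP (striatal-enriched tyrosine phosphatase) enzyme, cell-free; medium: Bis-Tris pH 6.0 buffer with DTT, detergent; dosing: 20 µM, 1% DMSO; times: reaction 20 min, ambient temperature; detection: fluorescence, 480/540 nm; read-out basis: normalized % inhibition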
Scp1 inh = inhibitors of human Scp-1 phosphatase; Recombinant Scp1, phosphopeptide, malachite green phosphate absorbance; Q9GZU7; hit rate 0.88% among 340,000; inhibition, % at 20 µM;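 active = inhibition above about 50% at 20 µM, limit read from the data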;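 note: plate controls were DMSO wells with enzyme for no effect and wells lacking enzyme for full effect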
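Test system: SCP-1 phosphatase catalytic domain, residues 76-261 | Compound dosing: One concentration, 20 µM, with 1.0% DMSO | Schedule: 45 min room-temperature reaction, 5 min colour, 30 min stabiliser | Detection: Absorbance at 630 nm | Read-out basis: % inhibition of SCP-1 phosphate liberation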
Scp1 confirm = confirmation of human Scp-1 phosphatase inhibitors. shares compounds with Scp1 inh. recombinant SCP-1 catalytic domain, phosphate release, malachite green absorbance. inhibition, % at 20 µM. hit rate 61% among 2,500;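 note: plate controls were DMSO with enzyme for no effect and buffer wells lacking enzyme for full effect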
MG interference = interferes with malachite green readout, flagging false Scp-1 hits; shares compounds with Scp1 inh; Colorimetric interference counterscreen, malachite green absorbance 630 nm; apparent inhibition (interference), % at 20 µM; 2,500 tested, under 10 active;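 note: compounds added after enzyme reaction finished so only phosphate colour detection is probed; plate controls were DMSO wells with completed Scp-1 reaction for no effect and substrate wells lacking enzyme for full effect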
Scp1 DSF = Scp-1 (human) binding by thermal shift. shares compounds with Scp1 inh. Recombinant SCP1, Sypro Orange thermal shift Tm. thermal shift relative to vanadate control, % at 40 µM. hit rate 25% among 1,500. AID 540329;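 active = substances whose mean melting-temperature shift, as a percentage of the reference inhibitor's shift, reaches about 5.3%, limit read from the data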;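 note: 0% = Tm of DMSO wells and 100% = Tm with sodium orthovanadate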
Starred values were filed as active, the others as inactive; . = no result shown. Rows were chosen to be rich in hits. Some 1.6% of all compounds tested hit in one or more screens of this group.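 Rule for the calls, unless noted: active = inhibition of at least 30% at 20 µM; inactive = the rest.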

SMILES	CFTR F508del cor	LMPTP block	DNMT1 inh	SUMO1 PPI mod	STEP inh	Scp1 inh	Scp1 confirm	MG interference	Scp1 DSF
COCC(=O)N1[C@H](CO)[C@H](c2ccccc2-c2ccccc2)[C@@H]1C#N	1	.	.	.	.	.	.	.	.
O=C(O)COc1ccccc1/C=C1\SC(=S)N(/N=C/c2ccccc2O)C1=O	.	1	-8	31	1	63*	59*	-13	8.2*
C[C@@H]1CN([C@@H](C)CO)C(=O)Cc2cc(NC(=O)Cn3cnnn3)ccc2O[C@H]1CN(C)Cc1ccccc1	1	.	.	.	.	.	.	.	.
C[C@H]1CN([C@@H](C)CO)C(=O)c2cccc(NC(=O)c3ccncc3)c2O[C@@H]1CN(C)Cc1ccccc1	0	.	.	.	.	.	.	.	.
O=C(Nc1ccncc1)Nc1cccc(Cl)c1	0	7	0	4	0	4	.	.	.
CN1C[C@H]2[C@@H](c3ccccc31)[C@H](CO)N2C(=O)Nc1ccccc1	-1	.	.	.	.	.	.	.	.
CO[C@@H]1CN(C)C(=O)c2cc(NC(C)=O)ccc2OC[C@@H](C)N(CC2CC2)C[C@@H]1C	0	.	.	.	.	.	.	.	.
Cc1nn(CC(=O)NCc2cccs2)c(=O)c2nn(-c3ccccc3)c(C)c12	0	-2	-3	-2	-2	51*	-18	-18	.
COc1ccc(OC)c(NC(=O)COC(=O)c2c3c(nc4ccccc24)CCCC3)c1	0	4	-13	4	10	0	.	.	.
CCOc1ccc(Br)cc1C(=O)N/N=C/c1ccc([N+](=O)[O-])cc1	2	38	16	-7	21	81*	32*	4	3
O=C1N=c2ccccc2=C1c1sc(NS(=O)(=O)Cc2ccccc2)nc1O	-1	4	-1	5	9	93*	84*	-6	31*
Cc1cc(OCC[N+]2(C)CCCCC2)nc2ccccc12	.	0	6	-1	-3	102*	90*	-8	-20
Cc1ccc(CN2C(=O)N/C(=C/c3ccc(-c4ccc(C(=O)O)cc4)o3)C2=O)cc1	0	4	42	39*	7	59*	48*	-11	4
CO[C@H]1CN(C)C(=O)c2ccc(NS(=O)(=O)c3ccc(Cl)cc3)cc2OC[C@@H](C)NC[C@@H]1C	0	.	.	.	.	.	.	.	.
CSc1ccc(S(=O)(=O)NCC(=O)OCC(=O)N2CC(C)CC(C)C2)cc1[N+](=O)[O-] (stereo not drawn)	-2	1	1	-27	0	6	.	.	.
CCOC(=O)Cn1c2[n+](c3ccccc31)CC(O)CS2 (stereo not drawn)	3	-2	2	3	-2	102*	91*	-9	-19
CC(=O)c1ccc(NC(=O)c2noc3c2CCC3)cc1	2	1	42	5	1	62*	54*	-13	-1
CCOC(=O)CSc1nc(N)nc(C)c1Br	.	-1	1	3	-4	-7	.	.	.
O=C(CCN1C(=O)C2CCCCC2C1=O)Nc1nc2ccc(F)cc2s1 (stereo not drawn)	0	-1	3	5	-2	-2	-10	-14	.
O=C(O)/C=C/c1cnc2ccccc2c1	-1	0	2	-4	0	55*	10	-13	.
CC(C)CN(CC(C)C)S(=O)(=O)c1cc([N+](=O)[O-])ccc1N1CCCCCC1	.	5	3	-2	5	52*	-9	-12	.
COC(=O)CSc1nc(SCc2ccccc2Cl)nc2c1CCCC2	.	5	-5	1	2	53*	-5	-3	.
Cc1c(C(=O)O)sc2nc(CSc3ncc(C(F)(F)F)cc3Cl)[nH]c(=O)c12	0	0	11	1	5	97*	49*	-16	-1
Cc1ccc(S(=O)(=O)Nc2ccc3c(c2)C(=O)N([C@H](C)CO)C[C@H](C)[C@H](CN(C)C(=O)Cc2ccccc2)OCCCC[C@H](C)O3)cc1	1	.	.	.	.	.	.	.	.
Cc1c(C(=O)O)sc2nc3n(c(=O)c12)CCC3	-2	0	23	2	7	64*	55*	-5	3
SMILES	CFTR F508del cor	LMPTP block	DNMT1 inh	SUMO1 PPI mod	STEP inh	Scp1 inh	Scp1 confirm	MG interference	Scp1 DSF
Cc1ccc(C(=O)Nc2cccc(NC(=O)c3ccc(C)c([N+](=O)[O-])c3)n2)cc1[N+](=O)[O-]	5	36	31	18	4	70*	67*	-10	14*
CC(C)[C@H](NC(=O)[C@H](Cc1ccccc1)n1c(=O)[nH]c2ccccc2c1=O)C(=O)N1CCC[C@H]1C(=O)O	0	-1	2	0	-2	12	.	.	.
O=C(N/N=C/c1ccc2c(c1)OCO2)c1ccc(COCC(F)(F)C(F)F)cc1	.	25	7	6	9	72*	77*	-11	-12
COc1cccc(NC(=O)N(C)C[C@H]2Oc3cc(/C=C/c4ccccc4)ccc3S(=O)(=O)N([C@@H](C)CO)C[C@H]2C)c1	0	.	.	.	.	.	.	.	.
O=C(CSc1nnc(-c2ccc(S(=O)(=O)N3CCCC3)cc2)o1)NCc1ccco1	.	1	10	3	-2	62*	43*	-17	-6
CCOc1cc(C(=O)OCC(=O)c2c[nH]c3ccccc23)ccc1OCC(=O)N1CCOCC1	.	0	-8	4	1	-9	.	.	.
CCC1SC2=NC(C)=C(C(=O)OCC(C)C)C(/C=C/c3ccccc3OC)N2C1=O (stereo not drawn)	.	-1	-4	-2	2	6	.	.	.
COc1ccc(N2CCN(C(CNC(=O)CC(C)(C)C)c3ccc4c(c3)OCO4)CC2)cc1 (stereo not drawn)	0	-1	1	3	1	64*	-10	-10	.
CC=Cc1ccc2n(c1=O)C[C@@H]1[C@@H](CO)[C@H](C(=O)N3CCCCC3)[C@H]2N1C(=O)C1CC1 (mixture of isomers)	4	.	.	.	.	.	.	.	.
Cn1c(SCC(=O)NCc2ccco2)nnc1-c1ccc(S(=O)(=O)N2CCOCC2)cc1	.	0	13	5	2	65*	49*	-17	-4
Cc1ccc(C(=O)Nc2ccc(N3CCN(C(=O)c4ccco4)CC3)cc2)c(Cl)c1	0	2	-12	-2	3	68*	-11	-10	.
CCOc1ccc(C(=O)Nc2cccc(-c3cc4ccccc4oc3=O)c2)cc1[N+](=O)[O-]	.	2	-1	-5	9	93*	28	-11	.
O=C(NCc1ccco1)C1CCCN(S(=O)(=O)c2ccc(-n3cnnn3)cc2)C1 (stereo not drawn)	.	1	-1	14	0	76*	69*	-7	3
